In BindingDB's records for doi:10.1016/j.bmcl.2007.10.100 (Columbia University, 2008):
Peptide text beside a SMILES is read from it. * marks the point of attachment. Cbz = O=C(OCc1ccccc1)*

Columns and labels:
[1] = target: Transcription factor p65 (Human, UniProt Q04206); assay: Inhibition of TNF-alpha-stimulated human NF-kappaB p65 RelA subunit nuclear translocation in HUVEC
Summary of the method: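 HUVEC (fewer than 8 passages) were seeded at 3,000 cells/well. Compounds were added in 8-point series, either from 10 µM final in media with 0.33% DMSO diluted 1:3, or from 8 µM diluted 1:2. After 3.5 h with compound, cells were stimulated with […] for 30 min. Cells were then fixed, permeabilized, stained with Hoechst and with anti-p65 plus an Alexa 647 secondary, and imaged automatically. IC50 is from curve fitting of one experiment run in triplicate, with BAY 11-7082 as the positive control.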

[2] = Induction of human IkappaBalpha stabilization in OCI-Ly3 cells by green light emiting IkappaBalpha-fused luciferase reporter gene assay
[3] = Induction of human IkappaBalpha stabilization in OCI-Ly3 cells assessed as ratio of green light emiting IkappaBalpha-fused luciferase expression to red light emiting native luciferase expression

Chain of Transcription factor p65 (Q04206 whole entry): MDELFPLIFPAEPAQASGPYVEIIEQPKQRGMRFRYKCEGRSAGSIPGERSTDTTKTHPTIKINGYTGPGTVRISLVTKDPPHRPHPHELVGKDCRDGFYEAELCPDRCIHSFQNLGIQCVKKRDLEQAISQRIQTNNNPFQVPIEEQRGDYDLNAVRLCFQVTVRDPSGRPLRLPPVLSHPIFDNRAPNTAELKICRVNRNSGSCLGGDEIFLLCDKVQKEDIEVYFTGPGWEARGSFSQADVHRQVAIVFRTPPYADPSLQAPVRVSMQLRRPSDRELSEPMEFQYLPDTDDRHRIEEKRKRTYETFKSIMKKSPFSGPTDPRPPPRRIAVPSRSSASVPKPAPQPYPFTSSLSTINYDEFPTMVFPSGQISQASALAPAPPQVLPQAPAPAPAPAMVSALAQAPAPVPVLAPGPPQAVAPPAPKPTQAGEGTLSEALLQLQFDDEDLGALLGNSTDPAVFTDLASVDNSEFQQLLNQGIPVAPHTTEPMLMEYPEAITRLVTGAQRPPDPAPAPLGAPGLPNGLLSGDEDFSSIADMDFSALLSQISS

Structure (SMILES) | IC50 [1] [µM] | EC50 [2] [µM] | EC50 [3] [µM]
COc1cc2ccc(C)nc2c2c1-c1cc(C)ccc1S(=O)(=O)N2 | 0.9 | 1.4 | 2.3
Cc1ccc2cccc(NS(=O)(=O)c3ccccc3N)c2n1 | 2.8 | 8 | 8
COc1ccc2c(c1)-c1ccc3cccnc3c1NS2(=O)=O | 1 | 1.3 | 1.4
COc1cnc2c3c(ccc2c1)-c1ccccc1S(=O)(=O)N3 | 2.5 | – | –
CC(C)C[C@@H](C=O)NC(=O)[C@H](CC(C)C)NC(=O)[C@H](CC(C)C)NC(=O)OCc1ccccc1 [{1-[(S)-(S)-1-((S)-1-Formyl-3-methyl-butylcarbamoyl)-3-methyl-butylcarbamoyl]-3-methyl-butyl}-carbamic acid benzyl ester] (Cbz-Leu-Leu-Leu-aldehyde) | – | 1 | 5.2
Cc1ccc2ccc3c(c2n1)NS(=O)(=O)c1ccc(C(F)(F)F)cc1-3 | 1.2 | 8.9 | 7.2
COc1cc(NS(=O)(=O)c2ccc(C)cc2N)c2nc(C)ccc2c1 | – | 9.4 | 3
O=[N+]([O-])c1ccccc1S(=O)(=O)Nc1cccc2cccnc12 [2-nitro-N-quinolin-8-yl-benzenesulfonamide] | 3.2 | 11 | 12
O=[N+]([O-])c1ccc(S(=O)(=O)Nc2cccc3cccnc23)cc1 | 1.5 | 6.5 | 17
Cc1ccc2cccc(NS(=O)(=O)c3ccccc3[N+](=O)[O-])c2n1 | 3.8 | 6.8 | 8
Cc1ccc2cccc(NS(=O)(=O)c3ccc(C(F)(F)F)cc3[N+](=O)[O-])c2n1 | 1.1 | 10 | 3.6
O=S1(=O)Nc2c(ccc3cccnc23)-c2ccccc21 [5H-quinolino[8,7-c][1,2]benzothiazine 6,6-dioxide] | 1 | 2.2 | 2.6
O=S1(=O)Nc2c(ccc3cccnc23)-c2cc(F)ccc21 | 1.7 | 4.1 | 12
COc1cc(NS(=O)(=O)c2ccc(C)cc2N)c2ncccc2c1 | 1 | 4 | 4
COc1cc2cccnc2c2c1-c1cc(C)ccc1S(=O)(=O)N2 | 1.2 | 1.3 | 1.6
COc1ccc(S(=O)(=O)Nc2cccc3ccc(C)nc23)c([N+](=O)[O-])c1 | 1 | – | –
O=S1(=O)Nc2c(ccc3cccnc23)-c2cc(Cl)ccc21 | 1.1 | 1.1 | 11
O=[N+]([O-])c1cc(C(F)(F)F)ccc1S(=O)(=O)Nc1cccc2cccnc12 | 3.7 | 3.6 | 20
COc1cc(NS(=O)(=O)c2ccc(C)cc2)c2nc(C)ccc2c1 | > 10 | 20 | 20

Structure (SMILES) | IC50 [1] [µM] | EC50 [2] [µM] | EC50 [3] [µM]
Cc1ccc2cccc(NS(=O)(=O)c3cc([N+](=O)[O-])ccc3C)c2n1 | – | > 20 | > 57
Cc1ccc([N+](=O)[O-])cc1S(=O)(=O)Nc1cccc2cccnc12 | 1.6 | 1 | > 10
Cc1ccc2cccc(NS(=O)(=O)c3ccc(Cl)s3)c2n1 | 1 | 1.4 | 2.1
Cc1ccc(S(=O)(=O)/C=C/C#N)cc1 [BAY-11-7082] | 3 | – | –
COc1cc(NS(=O)(=O)c2ccc(C)cc2[N+](=O)[O-])c2nc(C)ccc2c1 | – | > 10 | > 57
O=S(=O)(Nc1cccc2cccnc12)c1cccs1 | 3.6 | 5.3 | 9
Nc1ccccc1S(=O)(=O)Nc1cccc2cccnc12 | 2 | 11 | 8.5
Cc1ccc2cccc(NS(=O)(=O)c3cccc([N+](=O)[O-])c3)c2n1 | 0.9 | 6 | 13
Cc1ccc2ccc3c(c2n1)NS(=O)(=O)c1ccc(O)cc1-3 | 10 | 8 | 11
Cc1cnc2c3c(ccc2c1)-c1ccccc1S(=O)(=O)N3 | – | 7 | 10
O=S1(=O)Nc2c(ccc3cccnc23)-c2cc(C(F)(F)F)ccc21 | 1 | 0.7 | 1
O=S(=O)(Nc1cccc2cccnc12)c1ccc(Br)s1 | 1.1 | 5.9 | 6.8
Cc1ccc2c(c1)-c1ccc3cccnc3c1NS2(=O)=O | 0.6 | 0.5 | 0.8
COc1cc(NS(=O)(=O)c2ccc(C)cc2[N+](=O)[O-])c2ncccc2c1 | 2.1 | 6.8 | 7.6
O=S(=O)(Nc1cccc2cccnc12)c1ccccc1 [N-(quinolin-8-yl)benzenesulfonamide] | > 10 | 17 | 20
Cc1ccc2cccc(NS(=O)(=O)c3ccc(Br)s3)c2n1 | 1.4 | 6.1 | 6.4
COc1ccc2c(c1)-c1ccc3ccc(C)nc3c1NS2(=O)=O | 2.5 | 3.7 | 3.4
O=S(=O)(Nc1cccc2cccnc12)c1ccc(Cl)s1 | 1.3 | 2.7 | 2.7
